Measured values published in ChEMBL document CHEMBL4382230, “Structure-activity relationships, biological evaluation and structural studies of novel pyrrolonaphthoxazepines as antitumor agents” (Eur J Med Chem, 2019).
In brackets after ≈: the same amount, converted by molar mass. Activity calls are given as the source filed them. The rule behind the calls is not given here.

Tests used:
[1] = tested on: HL-60; experiment: Cell cycle arrest in human HL60 cells assessed as accumulation of cells at G2/M phase at 10 uM after 24 hrs by propidium iodide staining-based flow cytometric analysis; assay type: functional
Procedure, shortened: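 HL-60 exposed to 10 μM for 24 h, vehicle 0.1% DMSO. Cells plated at 2×10^5 cells/mL, stained in PBS with 0.1% sodium citrate, 0.1% NP40 and propidium iodide for 30 min at room temperature in the dark. DNA content by flow cytometry; G2/M fraction reported.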

[2] = molecular target: T1, Tubulin (Homo sapiens) (UniProt P68371+Q9H4B7+P0DPH7+P68366+Q13509+Q71U36+P04350+Q3ZCM7+P07437+P68363+Q9BQE3+Q6PEY2+Q13885+Q9BVA1+Q9BUF5); experiment: Inhibition of tubulin (unknown origin) polymerization at 27.5 uM measured over 70 mins by turbidity method; assay type: protein-complex assay
Procedure, shortened: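 Tubulin at 25 µM in GAB buffer (10 mM sodium phosphate, 30% glycerol, 1 mM EGTA, 6 mM MgCl2, 1 mM GTP, pH 6.7) with 27.5 µM compound or DMSO vehicle. Turbidity is read at 355 nm for 70 min at 37 °C. Data are normalized to the initial stable absorbance plateau to correct for compound absorbance.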

[3] = Apparent solubility of compound in sodium phosphate buffer at 15 uM after 20 mins; assay type: physicochemical
[4] = tested on: A2780; experiment: Cytotoxicity against human A2780 cells after 48 hrs by MTT assay; assay type: functional, cell-based; details: A2780, 48 h
Procedure, shortened: (§1)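 Cells seeded at 12,000 to 17,000 per well depending on line, incubated overnight, then given serial dilutions of ligand for 48 h. MTT at 2.5 mg/mL added for 4 h at 37 °C, formazan solubilized overnight (10% SDS, 45% dimethylformamide, pH 5.5), absorbance read at 595/690 nm. IC50 from log-dose response curves; mean ± SE of three independent assays.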

[5] = Ratio of IC50 for human A2780AD cells to IC50 for human A2780 cells; assay type: functional
Procedure, shortened: (§2)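 Relative resistance: IC50 in the P-gp overexpressing resistant line divided by IC50 in the parental line. Both IC50s came from the 48 h MTT assay (serial dilutions, absorbance at 595/690 nm, log-dose response curves, three independent assays).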

[6] = tested on: NIH3T3; experiment: Cytotoxicity against mouse NIH/3T3 cells after 48 hrs by MTT assay; assay type: cell-based; details: NIH3T3, 48 h; procedure, shortened: as §1
[7] = Ratio of IC50 for mouse NIH/3T3 cells harboring MDR G185 to IC50 for mouse NIH/3T3 cells; procedure, shortened: as §2
[8] = tested on: B16-F10; experiment: Cytotoxicity against mouse B16F10 cells assessed as reduction in cell survival at 0.1 to 10 uM after 18 hrs by MTT assay; assay type: functional, cell-based
Procedure, shortened: (§3)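 Seeded at 2,500 cells/well in medium with 10% serum. After adhesion, exposed to 0.1, 1 and 10 μM in medium with 5% serum for 18 h. Medium then replaced with fresh medium containing 1.2 mM MTT for 4 h; formazan dissolved in DMSO, absorbance at 540 nm. Results given as % of basal response.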

[9] = tested on: HCC827; experiment: Cytotoxicity against human HCC827 cells assessed as reduction in cell survival at 0.1 to 10 uM after 18 hrs by MTT assay; assay type: functional, cell-based; procedure, shortened: as §3
[10] = tested on: HCC827; experiment: Cytotoxicity against human HCC827 cells assessed as reduction in cell survival at 0.1 to 10 uM after 50 to 60 hrs by MTT assay; assay type: functional, cell-based
[11] = tested on: PC-9; experiment: Induction of apoptosis in human PC9 cells assessed as increase in p21 expression at 10 uM after 18 hrs by Western blot analysis; assay type: functional, cell-based
Procedure, shortened: (§4)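 PC9 and HCC827 maintained in DMEM with 10% FBS, then exposed to 10 μM compound for 18 h in 5% serum. Caspase 3 activation and cell cycle proteins examined by western blot.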

[12] = tested on: HCC827; experiment: Induction of apoptosis in human HCC827 cells assessed as increase in caspase-3 expression at 10 uM after 18 hrs by Western blot analysis; assay type: functional, cell-based; procedure, shortened: as §4
[13] = tested on: HCC827; experiment: Induction of apoptosis in human HCC827 cells assessed as increase in p21 expression at 10 uM after 18 hrs by Western blot analysis; assay type: functional, cell-based; procedure, shortened: as §4
[14] = tested on: HCC827; experiment: Induction of apoptosis in human HCC827 cells assessed as reduction in cyclin D1 expression at 10 uM after 18 hrs by Western blot analysis; assay type: functional, cell-based; procedure, shortened: as §4
[15] = tested on: NB-4; experiment: Cell cycle arrest in human NB4 cells assessed as accumulation of cells at G1 phase after 24 hrs by propidium iodide staining-based flow cytometric analysis; assay type: functional
Procedure, shortened: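 NB4 cultured at 37 °C, 5% CO2 in RPMI-1640 with 10% heat-inactivated FBS. Treated at 50 and 100 nM, 1 and 10 μM for 24 h. Cells fixed/permeabilized in 70% ethanol overnight at 4 °C, then given RNase and 20 μg/ml PI for 30 min. Doublets excluded, 20,000 events per sample; cell-cycle phase distribution analysed.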

[16] = tested on: SCC-4; experiment: Cytotoxicity against human SCC4 cells after 48 hrs by MTT assay; assay type: functional, cell-based; details: SCC-4, 48 h
Procedure, shortened: (§5)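 Cells (NCI-H929 in RPMI-1640 GlutaMAX; SCC4 in DMEM GlutaMAX; 10% FBS, 37 °C, 5% CO2) treated with increasing concentrations for 48 h. IC50 is the mean of three independent experiments.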

[17] = tested on: NCI-H929; experiment: Cytotoxicity against human NCI-H929 cells after 48 hrs by MTT assay; assay type: functional, cell-based; details: NCI-H929, 48 h; procedure, shortened: as §5
[18] = tested on: Ca9-22; experiment: Cytotoxicity against human Ca9-22 cells after 48 hrs by MTT assay; assay type: functional, cell-based; details: Ca9-22, 48 h
[19] = tested on: Ca9-22; experiment: Cytotoxicity against human Ca9-22 cells after 72 hrs by MTT assay; assay type: functional, cell-based; details: Ca9-22, 72 h
[20] = tested on: NCI-H929; experiment: Induction of apoptosis in human NCI-H929 cells at 500 nM after 48 hrs by Annexin V/propidium iodide staining-based flow cytometric analysis relative to control; assay type: functional
Procedure, shortened: (§6)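 Seeding density: NCI-H929 and Ca9.22 at 30×10^4 cells/mL, SCC4 at 15×10^4 cells/mL. Cells exposed 48 h to compound (500 nM; 50 μM in SCC4 for one compound) or vehicle (1% EtOH v/v). Annexin V/PI staining, flow cytometry, 10,000 cells gated on vehicle-treated cells. Three independent experiments, mean ± S.E.M, T-test.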

[21] = tested on: SCC-4; experiment: Induction of apoptosis in human SCC4 cells at 500 nM after 48 hrs by Annexin V/propidium iodide staining-based flow cytometric analysis relative to control; assay type: functional; procedure, shortened: as §6
[22] = tested on: HL-60; experiment: Induction of autophagy in human HL60 cells assessed as […] in LC3B-2 levels at 10 uM after 16 hrs in presence of lysosomal inhibitor chloroquine by immunoblot analysis; assay type: functional, cell-based
Procedure, shortened: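 HL-60 in serum-supplemented RPMI 1640, or starved in Earle's Balanced Salts for 15 min beforehand, then treated with 10 μM compound with or without 40 μM chloroquine for 1 h 45 min or 16 h. LC3B-II measured by immunoblot, densitometry normalized to actin, three independent experiments, Student's T-test.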

[23] = Solubility of compound in pH 7.4 aqueous solution after 12 hrs by HPLC analysis; assay type: physicochemical
Procedure, shortened: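 Water solubility at pH 7.4 measured by HPLC analysis.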

[24] = molecular target: T1, Tubulin (Homo sapiens); experiment: Displacement of podophyllotoxin from tubulin (unknown origin) by ultracentrifugation method; assay type: protein-complex assay

CC(=O)OC1=C(c2cccc3ncccc23)Oc2cc3ccccc3cc2-n2cccc21
Activity [1]: Active | inhibition [2]: Active | solubility at 20 min, 15 µM [3]: 0.17 µM (≈ 0.0711 µg/mL) | IC50 [4]: 80 nM | Ratio IC50 [5]: 1.15 | IC50 [6]: 42 nM | Ratio IC50 [7]: 2 | Activity [8]: Active | Activity [9]: Active | Activity [10]: inactive | Activity [11]: Active | Activity [12]: Active | Activity [13]: Active | Activity [14]: Active | Activity [15]: Dose-dependent effect | IC50 [16]: 222 nM | IC50 [17]: 363 nM | IC50 [18]: 13400 nM | IC50 [19]: 4500 nM | Activity [20]: >40% | Activity [21]: >40% | Activity [22]: Active | solubility at 12 h [23]: 458 µM (≈ 192 µg/mL) | inhibition [24]: Active
